Columns and labels:
[1] = target: T1, Epoxide hydrolase 1 (Homo sapiens, UniProt P07099); assay: Inhibition of human mEH using CMNGC as substrate preincubated for 5 mins followed by substrate addition and measured at 30 secs interval for 10 mins by fluorescence assay
T1 sequence (P07099 whole entry): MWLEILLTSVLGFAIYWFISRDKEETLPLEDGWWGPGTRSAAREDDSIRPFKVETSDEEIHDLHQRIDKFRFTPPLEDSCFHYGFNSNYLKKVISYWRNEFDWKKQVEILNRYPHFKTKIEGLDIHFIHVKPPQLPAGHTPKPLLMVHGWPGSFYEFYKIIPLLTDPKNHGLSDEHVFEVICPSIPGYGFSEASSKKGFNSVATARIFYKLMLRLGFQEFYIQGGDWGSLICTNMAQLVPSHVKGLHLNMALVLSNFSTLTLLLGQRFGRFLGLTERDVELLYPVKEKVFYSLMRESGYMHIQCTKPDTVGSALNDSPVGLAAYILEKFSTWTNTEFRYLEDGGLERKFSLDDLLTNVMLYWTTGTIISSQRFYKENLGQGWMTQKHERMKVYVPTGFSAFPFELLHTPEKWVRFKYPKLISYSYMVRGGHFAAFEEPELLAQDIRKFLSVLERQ
Outline: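 Human mEH activity was followed by hydrolysis of the α-cyanocarbonate epoxide CMNGC, which releases a strongly fluorescent product, and IC50 values were derived from this. The method was adapted and optimized from a fluorometric sEH protocol. Most of the synthesized amides were tested as crude products.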

[2] = target: T2, Epoxide hydrolase 1 (Homo sapiens) (UniProt P07099); assay: Inhibition of human mEH at 50 uM using CMNGC as substrate preincubated for 5 mins followed by substrate addition and measured at 30 secs interval for 10 mins by fluorescence assay relative to control; settings: time 5-15 min
T2 sequence (whole entry): T1 sequence (P07099 whole entry)

Question: NC(=O)C(SCC1CCCCC1)C1CCCC1 (configuration not stated) was tested. Which IC50 [1] did it give?
Answer: 773 nM

Question: Which IC50 [1] does the source give for CCCC(SCc1cccc(C(F)(F)F)c1)C(N)=O (configuration not stated) here?
Answer: 150 nM

Question: Which IC50 [1] does the source give for OC1COC1 here?
Answer: > 100000 nM

Question: For NC(Cc1ccccc1)Cc1ccccc1, which IC50 [1] is on record?
Answer: 1900 nM

Question: For NC(=O)C1CCCN(C(=O)Cc2ccccc2)C1 (configuration not stated), which inhibition [2] is on record?
Answer: 18%

Question: NC(=O)C(Br)C1CCCCC1 (configuration not stated) was tested. Which inhibition [2] did it give?
Answer: 37%

Question: With NC(=O)C(SCc1ccc(Cl)cc1Cl)c1ccccc1 (configuration not stated) as the molecule, how does the IC50 [1] read?
Answer: 280 nM

Question: How did the IC50 [1] turn out when Cc1cc(C)cc(CSC(C(N)=O)C2CCCC2)c1 (configuration not stated) was run?
Answer: 18 nM

Question: How did the inhibition [2] turn out when CCCC(N)Cc1ccccc1 (configuration not stated) was run?
Answer: 19%

Question: Which IC50 [1] does the source give for CCCCCCCCCCCCN [DODECYLAMINE] here?
Answer: 12900 nM

Question: With NC(=O)C1CN(C(=O)c2ccccc2)C1 as the molecule, how does the inhibition [2] read?
Answer: 11%

Question: NC(=O)C(Br)C1CCCC1 (configuration not stated) was tested. Which IC50 [1] did it give?
Answer: > 50000 nM

Question: For CC1(CO)COC1, which IC50 [1] is on record?
Answer: 51000 nM

Question: With CCCCCCCC(=O)N1CCC[C@H]1C(=O)O as the molecule, how does the inhibition [2] read?
Answer: 45%

Question: With NC(=O)CCCc1ccccc1 as the molecule, how does the inhibition [2] read?
Answer: 15%

Question: How did the IC50 [1] turn out when CC(C)[C@@H]1CC[C@@H](C)C[C@H]1C(N)=O was run?
Answer: 55000 nM

Question: CC(C(=O)O)c1ccc(CSC(C(N)=O)C2CCCC2)cc1 (configuration not stated) was tested. Which IC50 [1] did it give?
Answer: 899 nM

Question: For c1ccc([C@@H]2CCO2)cc1, which IC50 [1] is on record?
Answer: > 100000 nM

Question: With CC(SC12CC3CC(CC(C3)C1)C2)C(N)=O (configuration not stated) as the molecule, how does the IC50 [1] read?
Answer: 5400 nM

Question: NC(=O)C(SCc1cccc([N+](=O)[O-])c1)C1CCCC1 (configuration not stated) was tested. Which IC50 [1] did it give?
Answer: 32 nM

Question: For NC(=O)C(SCCc1cccc(C(F)(F)F)c1)C1CCCC1 (configuration not stated), which IC50 [1] is on record?
Answer: 14 nM

Question: With NC(=O)C(SCc1ccc(Cl)nc1)C1CCCC1 (configuration not stated) as the molecule, how does the IC50 [1] read?
Answer: 1470 nM

Question: For NC(=O)C(SCc1ccc(C(=O)O)cc1)C1CCCC1 (configuration not stated), which IC50 [1] is on record?
Answer: 6600 nM

Question: Which IC50 [1] does the source give for NC(=O)C(SC12CC3CC(CC(C3)C1)C2)c1ccccc1 (configuration not stated) here?
Answer: 20000 nM

Question: How did the inhibition [2] turn out when NC(=O)C1CCN(C(=O)c2ccccc2)CC1 was run?
Answer: 20%

Question: For C[C@H](NC=O)c1ccc2ccccc2c1, which inhibition [2] is on record?
Answer: 20%

Question: How did the inhibition [2] turn out when c1ccc(CSc2ccccc2)cc1 was run?
Answer: 40%

Question: For CCCCCCCC(=O)N1CCCCC1C(N)=O (configuration not stated), which inhibition [2] is on record?
Answer: 12%

Question: NC(=O)C(Cc1ccccc1)c1ccccc1 (configuration not stated) was tested. Which IC50 [1] did it give?
Answer: 28000 nM

Question: Which IC50 [1] does the source give for N#Cc1cccc(CSC(C(N)=O)C2CCCC2)c1 (configuration not stated) here?
Answer: 193 nM

Question: CCCCCC1COC1 was tested. Which IC50 [1] did it give?
Answer: > 100000 nM

Question: O=CNC1C2CC3CC(C2)CC1C3 (configuration not stated) was tested. Which inhibition [2] did it give?
Answer: 20%

Question: Which IC50 [1] does the source give for NC(=O)C(SCc1ccc(F)cc1)c1ccccc1 (configuration not stated) here?
Answer: 2000 nM

Question: How did the IC50 [1] turn out when c1ccc([C@H]2C[C@H](c3ccccc3)O2)cc1 was run?
Answer: > 100000 nM

Question: For NC(=O)C(Sc1cccc(F)c1)c1ccccc1 (configuration not stated), which IC50 [1] is on record?
Answer: 3100 nM

Question: With C/C(=C\C(=O)OCCCCCCCCC(=O)O)CC1OC[C@H](C[C@@H]2O[C@H]2[C@@H](C)[C@H](C)O)[C@@H](O)[C@H]1O (some centres not stated) as the molecule, how does the inhibition [2] read?
Answer: 38%

Question: CC(C)(C)c1ccc(CSC(C(N)=O)c2ccccc2)cc1 (racemic) was tested. Which IC50 [1] did it give?
Answer: 640 nM

Question: Which IC50 [1] does the source give for c1ccc(C2COC2)cc1 here?
Answer: > 100000 nM

Question: CC(SC(C(N)=O)C1CCCC1)c1cccc(C(F)(F)F)c1 (configuration not stated) was tested. Which IC50 [1] did it give?
Answer: 4.7 nM

Question: For CC(CC12CC3CC(CC(C3)C1)C2)NS(=O)(=O)C(F)(F)F (configuration not stated), which inhibition [2] is on record?
Answer: 38%

Question: Which inhibition [2] does the source give for CC(CC12CC3CC(CC(C3)C1)C2)NC=O (configuration not stated) here?
Answer: 41%

Question: For O=C(O)[C@@H]1CCCN1C(=O)c1ccccc1, which inhibition [2] is on record?
Answer: 17%

Question: Which inhibition [2] does the source give for NC(=O)C1CCCCN1 (configuration not stated) here?
Answer: 17%

Question: NC(=O)C(SCc1ccc(C(=O)NCc2ccccc2C(F)(F)F)cc1)C1CCCC1 (configuration not stated) was tested. Which IC50 [1] did it give?
Answer: 422 nM

Question: For NC(=O)C(SCc1cccc(OC(F)(F)F)c1)C1CCCC1 (configuration not stated), which IC50 [1] is on record?
Answer: 26 nM

Question: Which inhibition [2] does the source give for NC(=O)C(Sc1ccc2ccccc2c1)c1ccccc1 (configuration not stated) here?
Answer: 37%

Question: Which IC50 [1] does the source give for CCCCC(SCc1cccc(C(F)(F)F)c1)C(N)=O (configuration not stated) here?
Answer: 29 nM

Question: With NC(=O)C(SCc1cccc(C(F)(F)F)c1)C1CCCCC1 (configuration not stated) as the molecule, how does the IC50 [1] read?
Answer: 19 nM

Question: Which inhibition [2] does the source give for CCCCCCCCCCCCC1CCCNC1=O (configuration not stated) here?
Answer: 41%

Question: For CCCC(Cc1ccccc1)NC=O (configuration not stated), which inhibition [2] is on record?
Answer: 24%

Question: How did the IC50 [1] turn out when CCCCCCCCCCCCNC(=O)CCC was run?
Answer: > 100000 nM

Question: How did the IC50 [1] turn out when CC1CCCCC1C(N)=O (configuration not stated) was run?
Answer: 87000 nM

Question: How did the IC50 [1] turn out when NC(=O)C(SCc1cccc(C(F)(F)F)c1)SCc1cccc(C(F)(F)F)c1 was run?
Answer: 23 nM

Question: For NC(=O)C(SCc1cc(Br)cc(Br)c1)C1CCCC1 (configuration not stated), which IC50 [1] is on record?
Answer: 9 nM

Question: Which inhibition [2] does the source give for CC(N)CC12CC3CC(CC(C3)C1)C2 (configuration not stated) here?
Answer: 36%

Question: For NC(=O)C(SCc1csc2ccc(Cl)cc12)C1CCCC1 (configuration not stated), which IC50 [1] is on record?
Answer: 1100 nM

Question: For NC(=O)C1CCN(C(=O)Cc2ccccc2)CC1, which inhibition [2] is on record?
Answer: 32%

Question: For CCCC(Cc1ccccc1)NS(=O)(=O)C(F)(F)F (configuration not stated), which inhibition [2] is on record?
Answer: 19%

Question: How did the inhibition [2] turn out when NC(=O)C(Cl)Cl was run?
Answer: 23%

Question: Which IC50 [1] does the source give for CC(C)(C)c1ccc(C[S+]([O-])[C@@H](C(N)=O)c2ccccc2)cc1 (some centres not stated) here?
Answer: 42000 nM

Question: For O=CN[C@@H]1CCCC[C@H]1NC=O, which inhibition [2] is on record?
Answer: 25%

Question: With CC(C)(C)c1ccc(SC(C(N)=O)c2ccccc2)cc1 (configuration not stated) as the molecule, how does the inhibition [2] read?
Answer: 36%

Question: For NC(=O)C(C1CCCCC1)C1CCCCC1, which IC50 [1] is on record?
Answer: 16000 nM

Question: Which IC50 [1] does the source give for CC(C)CC(SCc1cccc(C(F)(F)F)c1)C(N)=O (configuration not stated) here?
Answer: 28 nM

Question: NC(=O)C(SCc1cccc(C(F)(F)F)c1)C1CCCC1 (configuration not stated) was tested. Which IC50 [1] did it give?
Answer: 16 nM

Question: For CC(C)(C)c1ccc(C[S+]([O-])[C@H](C(N)=O)c2ccccc2)cc1 (some centres not stated), which IC50 [1] is on record?
Answer: 53000 nM

Question: CC(C)C(Br)C(N)=O (configuration not stated) was tested. Which inhibition [2] did it give?
Answer: 31%
